# Measurements gathered from unrelated publications.
# Compare with care: the assays were run in different laboratories.
# EIF2AK4 S808G C-terminal kinase domain: eIF-2-alpha kinase GCN2, C-terminal kinase domain (EIF2AK4, Homo sapiens, UniProt Q9P2K8, S808G)
# EIF2AK4 S808G: eIF-2-alpha kinase GCN2 (EIF2AK4, Homo sapiens, UniProt Q9P2K8, S808G)
SMILES,target,test,setting,remaining binding [%]
CCCCN(CCCC)C(=O)CN1C[C@@H](c2cc(OC)c3c(c2)OCO3)[C@H](C(=O)O)[C@H]1CC(C)(C)CCC,EIF2AK4 S808G C-terminal kinase domain,"cell-free assay, competition with immobilised ligand",1 µM,100
O=C(c1ccc(Nc2nccc(-c3cc4ccccc4s3)n2)cc1)N1CCC(N2CCCC2)CC1,EIF2AK4 S808G C-terminal kinase domain,"binding, competition with immobilised ligand",1 µM,5.2
CCC(=N\O)/C(C)=C/c1ccc(F)cc1,EIF2AK4 S808G C-terminal kinase domain,"cell-free assay, competition with immobilised ligand",1 µM,70
F[C@@H]1CCN(c2nccc(-c3cnn4ncccc34)n2)C1,EIF2AK4 S808G,binding,1 µM,63
C[C@H](NC(=O)c1cnc2n1[C@](C)(Cc1ccc(C#N)cc1)C(=O)N2c1cc(Cl)c(F)c(Cl)c1)C(=O)NC1(c2ccccn2)CC1,EIF2AK4 S808G C-terminal kinase domain,"cell-free assay, competition with immobilised ligand",1 µM,100
CN(C)c1nccc(-c2cnn3ncccc23)n1,EIF2AK4 S808G,binding,1 µM,100
O=C(c1ccc(Nc2ncc(Cl)c(-c3cc4ccccc4s3)n2)cc1)N1CCC(N2CCCC2)CC1,EIF2AK4 S808G C-terminal kinase domain,"binding, competition with immobilised ligand",1 µM,0
O=C(NC[C@@H]1[C@H]2CN(C(=O)OCc3cc(C(F)(F)F)cc(C(F)(F)F)c3)C[C@@H]12)c1ccc2[nH]nnc2c1,EIF2AK4 S808G C-terminal kinase domain,"cell-free assay, competition with immobilised ligand",1 µM,84
C[C@@H](c1ccc(-n2cnc3c(N)ncnc32)cc1)N1CCc2nn(C)c(Cc3ccccc3)c2C1=O,EIF2AK4 S808G C-terminal kinase domain,"binding, competition with immobilised ligand",0.1 µM,98
CCN1CCN(Cc2ccc(C(=O)Nc3ccc(C)c(Oc4ccc5c(c4)CC(=O)N5)c3)cc2C(F)(F)F)CC1,EIF2AK4 S808G C-terminal kinase domain,"binding, competition with immobilised ligand",1 µM,100
Nc1ncc2c(n1)-c1c([nH]c3ccc(C#CC4CC4)cc13)CCCC2,EIF2AK4 S808G C-terminal kinase domain,"binding, competition with immobilised ligand",1 µM,89
O=C(O)[C@H]1[C@H](Cn2nnc3ccccc3c2=O)CC[C@@H]1C(=O)c1ccc(OCCC2CCOCC2)cc1,EIF2AK4 S808G C-terminal kinase domain,"cell-free assay, competition with immobilised ligand",1 µM,55
COc1cnc(Nc2cccc(S(N)(=O)=O)c2)nc1N1CCN(c2ccccc2)CC1,EIF2AK4 S808G C-terminal kinase domain,"binding, competition with immobilised ligand",1 µM,95
c1cnn2ncc(-c3ccnc(N4CCC45COC5)n3)c2c1,EIF2AK4 S808G,binding,1 µM,100
O=C(Nc1c[nH]nc1C(=O)NC1CCNCC1)c1cc(F)cc(F)c1,EIF2AK4 S808G C-terminal kinase domain,"binding, competition with immobilised ligand",1 µM,100
N[C@H]1CCN(c2nccc(-c3cnn4ncccc34)n2)C1,EIF2AK4 S808G,binding,1 µM,100
CN1CCN(c2ccc(Nc3nccc(-c4ccccc4)n3)cc2C(F)(F)F)CC1,EIF2AK4 S808G,binding,10 µM,0.2
O=C(NS(=O)(=O)c1ccc(NCC2CCOCC2)c([N+](=O)[O-])c1)c1ccc(N2CCN(Cc3ccc(C(F)(F)F)cc3-c3ccc(Cl)cc3)CC2)cc1Oc1cnc2[nH]ccc2c1,EIF2AK4 S808G C-terminal kinase domain,"cell-free assay, competition with immobilised ligand",1 µM,85
C[C@H]1CCN(c2nccc(-c3cnn4ncccc34)n2)C1,EIF2AK4 S808G,binding,1 µM,100
FC(F)(F)Oc1cccc(-c2cnc3ccc(-c4ccncc4)nn23)c1,EIF2AK4 S808G,"binding, competition with immobilised ligand",5 µM,35
COc1ccnn2ncc(-c3ccnc(N(C)C)n3)c12,EIF2AK4 S808G,binding,1 µM,93
Cc1cnc(Nc2ccc(C(=O)N3CCC(N4CCCC4)CC3)cc2)nc1-c1cc2ccccc2s1,EIF2AK4 S808G C-terminal kinase domain,"binding, competition with immobilised ligand",1 µM,0
